Data taken from ChEMBL document CHEMBL4145448, “Broad activity of diphenyleneiodonium analogues against Mycobacterium tuberculosis, malaria parasites and bacterial pathogens” (Eur J Med Chem, 2018).

Assays:
[1] = Selectivity index, ratio of CC50 for human HepG2 cells in presence of 1% FBS to IC50 for Plasmodium knowlesi YH1; format: toxicity; details: read-out: Ratio IC50
[2] = Selectivity index, ratio of CC50 for human HepG2 cells in presence of 1% FBS to MIC for Pseudomonas aeruginosa isolate 912; format: toxicity; details: read-out: Selectivity Index
Summary of the method: (§1)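 Selectivity index is CC50 (1% FBS) divided by MIC. […] They then got compound at 300 to 0.14 µM (3-fold steps) for 24 h at 37 °C, 5% CO2. Resazurin (10 µM, 2 h) was read at ex/em 560/590 in duplicate wells. For MIC, CLSI broth microdilution was run in CaMHB with ~10^6 cfu/mL inoculum and 0–128 µM compound.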

Plasmodium falciparum [3] = test: Growth inhibition of […] GFP-fused Plasmodium falciparum D10 after 90 hrs by ethidium bromide staining based flow cytometry; format: functional, organism-based; details: D10, 90 h
Summary of the method: (§2)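 Parasites cultured in human O+ erythrocytes in RPMI-HEPES pH 7.4 with hypoxanthine, NaHCO3, gentamicin and 0.5% Albumax II under 1% O2/4% CO2 at 37 °C. Synchronised to rings with heparin plus sorbitol. Set up at 1% parasitaemia and 1% haematocrit with 10x compound added. Cultured 90 h to next-cycle trophozoites. Stained with 10 µg/mL ethidium bromide for 1 h, washed, parasitaemia counted by flow cytometry with GFP gating.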

[4] = Selectivity index, ratio of CC50 for human HepG2 cells in presence of 1% FBS to MIC for Pseudomonas aeruginosa isolate 19147nm; format: toxicity; details: read-out: Selectivity Index; summary of the method: as §1
[5] = Selectivity index, ratio of CC50 for human HepG2 cells in presence of 1% FBS to MIC for Acinetobacter baumannii ATCC 19606 col10; format: toxicity; details: read-out: Selectivity Index
Klebsiella pneumoniae = test: Antibacterial activity against Klebsiella pneumoniae ATCC 13883 after 18 hrs by broth microdilution method; format: functional; details: ATCC 13883, 18 h
Summary of the method: (§3)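 Broth microdilution per CLSI in cation-adjusted Mueller-Hinton broth. 100 µL inoculum (~10^6 cfu/mL in CaMHB) mixed with 100 µL CaMHB containing compound, 0 to 128 µM. Incubated 18 h at 37 °C. MIC taken as the lowest concentration with no visible growth. Polymyxin B served as positive control. Isolates were stored at -80 °C in tryptone soy broth with 20% glycerol.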

[6] = Selectivity index, ratio of CC50 for human HepG2 cells in presence of 1% FBS to MIC for Pseudomonas aeruginosa ATCC 27853; format: toxicity; details: read-out: Selectivity Index; summary of the method: as §1
Escherichia coli = test: Antibacterial activity against Escherichia coli N2381 after 18 hrs by broth microdilution method; format: functional; details: N2381, 18 h; summary of the method: as §3
[7] = Selectivity index, ratio of CC50 for human HepG2 cells in presence of 1% FBS to MIC for Acinetobacter baumannii ATCC 17978; format: toxicity; details: read-out: Selectivity Index
Staphylococcus aureus [8] = test: Antibacterial activity against methicillin-resistant Staphylococcus aureus ATCC 43300 after 18 hrs by broth microdilution method; format: functional; details: ATCC 43300, 18 h; summary of the method: as §3
Acinetobacter baumannii [9] = test: Antibacterial activity against Acinetobacter baumannii ATCC 19606 after 18 hrs by broth microdilution method; format: functional; details: ATCC 19606 = CIP 70.34 = JCM 6841, 18 h; summary of the method: as §3
Acinetobacter baumannii [10] = test: Antibacterial activity against Acinetobacter baumannii ATCC 17978 col10 after 18 hrs by broth microdilution method; format: functional; details: ATCC 17978 col10, 18 h; summary of the method: as §3
[11] = Selectivity index, ratio of CC50 for human HepG2 cells in presence of 1% FBS to MIC for methicillin-resistant Staphylococcus aureus ATCC 43300; format: toxicity; details: read-out: Selectivity Index; summary of the method: as §1
Plasmodium knowlesi [12] = test: Growth inhibition of Plasmodium knowlesi YH1 after 50 hrs by ethidium bromide staining based flow cytometry; format: functional, organism-based; details: YH1, 50 h
Summary of the method: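 P. knowlesi YH1 cultured in human O+ erythrocytes in RPMI-HEPES with 0.5% Albumax II under 1% O2/4% CO2. Ring-synchronised parasites set up at 1% parasitaemia and 1% haematocrit with compound. Cultured 50 h to late trophozoites of the next cycle. Stained 1 h with 10 µg/mL ethidium bromide and parasitaemia counted by flow cytometry.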

[13] = Selectivity index, ratio of CC50 for human HepG2 cells in presence of 1% FBS to MIC for Acinetobacter baumannii isolate 07AC-336; format: toxicity; details: read-out: Selectivity Index
Pseudomonas aeruginosa [14] = test: Antibacterial activity against Pseudomonas aeruginosa isolate M146201 after 18 hrs by broth microdilution method; format: functional; details: isolate M146201, 18 h; summary of the method: as §3
[15] = Selectivity index, ratio of CC50 for human HepG2 cells in presence of 1% FBS to IC50 for drug-resistant GFP-fused Plasmodium falciparum D10; format: toxicity; details: read-out: Ratio IC50
[16] = Selectivity index, ratio of CC50 for human HepG2 cells in presence of 1% FBS to MIC for Klebsiella pneumoniae isolate M320445; format: toxicity; details: read-out: Selectivity Index
Acinetobacter baumannii [17] = test: Antibacterial activity against Acinetobacter baumannii ATCC 17978 after 18 hrs by broth microdilution method; format: functional; details: ATCC 17978, 18 h; summary of the method: as §3
Enterococcus faecium = test: Antibacterial activity against vancomycin-resistant Enterococcus faecium ATCC 700221 after 18 hrs by broth microdilution method; format: functional; details: ATCC 700221, 18 h; summary of the method: as §3
[18] = Selectivity index, ratio of CC50 for human HepG2 cells in presence of 1% FBS to MIC for Escherichia coli N2381; format: toxicity; details: read-out: Selectivity Index
Staphylococcus aureus [19] = test: Antibacterial activity against vancomycin-intermediate Staphylococcus aureus ATCC 700698 after 18 hrs by broth microdilution method; format: functional; details: ATCC 700698, 18 h; summary of the method: as §3
Pseudomonas aeruginosa [20] = test: Antibacterial activity against Pseudomonas aeruginosa isolate 19147nm after 18 hrs by broth microdilution method; format: functional; summary of the method: as §3
Plasmodium falciparum [21] = test: Growth inhibition of CQ-sensitive GFP-fused Plasmodium falciparum D10 after 90 hrs by ethidium bromide staining based flow cytometry; format: functional, organism-based; details: D10, 90 h; summary of the method: as §2
Plasmodium knowlesi [22] = test: microbe, parasite or virus in culture; details: YH1, 90 h
Plasmodium falciparum [23] = test: microbe, parasite or virus in culture; details: CS2, 90 h
[24] = Stability in cation-adjusted Mueller-Hinton broth at 37 degC after 1 day by LC-MS analysis; format: physicochemical; details: 24 h
Summary of the method: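 Compound was incubated under bacterial assay conditions: CaMHB, 37 °C, polypropylene microtitre wells. The species present were analysed by LCMS the next day.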

## N#Cc1ccc2c(c1)-c1ccccc1[I+]2
[1]
  selectivity ratio: 232
[2]
  selectivity ratio: 2.5
Plasmodium falciparum [3]
  IC50: 90 nM
[4]
  selectivity ratio: 5.1
[5]
  selectivity ratio: 10
Klebsiella pneumoniae
  MIC: 35 µM
[6]
  selectivity ratio: 0.32
Escherichia coli
  MIC: 71 µM
[7]
  selectivity ratio: 5.1
Staphylococcus aureus [8]
  MIC: 1.1 µM
Acinetobacter baumannii [9]
  MIC: 18 µM
Acinetobacter baumannii [10]
  MIC: 2.2 µM
[11]
  selectivity ratio: 20
Plasmodium knowlesi [12]
  IC50: 110 nM
[13]
  selectivity ratio: 0.32
Pseudomonas aeruginosa [14]
  MIC: 8.8 µM
[15]
  selectivity ratio: 256
[16]
  selectivity ratio: 0.32
Acinetobacter baumannii [17]
  MIC: 4.4 µM
Enterococcus faecium
  MIC: 1.1 µM
[18]
  selectivity ratio: 0.32
Staphylococcus aureus [19]
  MIC: 8.8 µM
Pseudomonas aeruginosa [20]
  MIC: 4.4 µM
Plasmodium falciparum [21]
  IC50: 40 nM

## Clc1cccc2c1-c1ccccc1[I+]2
[1]
  selectivity ratio: 8.5
[2]
  selectivity ratio: < 2.4
Plasmodium falciparum [3]
  IC50: 70 nM
[4]
  selectivity ratio: < 2.4
[5]
  selectivity ratio: < 2.4
Klebsiella pneumoniae
  MIC: 4.3 µM
[6]
  selectivity ratio: < 2.4
Escherichia coli
  MIC: 0.54 µM
[7]
  selectivity ratio: < 2.4
Staphylococcus aureus [8]
  MIC: 1.1 µM
Acinetobacter baumannii [9]
  MIC: < 0.27 µM
Acinetobacter baumannii [10]
  MIC: < 0.27 µM
[11]
  selectivity ratio: 0.61
Plasmodium knowlesi [12]
  IC50: 80 nM
[13]
  selectivity ratio: < 2.4
Pseudomonas aeruginosa [14]
  MIC: 0.54 µM
[15]
  selectivity ratio: 8.9
[16]
  selectivity ratio: 0.08
Acinetobacter baumannii [17]
  MIC: < 0.27 µM
Enterococcus faecium
  MIC: < 0.27 µM
[18]
  selectivity ratio: 1.2
Staphylococcus aureus [19]
  MIC: 2.3 µM
Pseudomonas aeruginosa [20]
  MIC: < 0.27 µM
Plasmodium falciparum [21]
  IC50: 50 nM

## c1ccc2c(c1)[I+]c1ccccc1-2
[2]
  selectivity ratio: 6.3
[4]
  selectivity ratio: 13
[5]
  selectivity ratio: 6.3
Klebsiella pneumoniae
  MIC: 37 µM
[6]
  selectivity ratio: 0.39
Escherichia coli
  MIC: 37 µM
[7]
  selectivity ratio: 13
Staphylococcus aureus [8]
  MIC: 4.7 µM
Acinetobacter baumannii [9]
  MIC: 9.3 µM
Acinetobacter baumannii [10]
  MIC: 0.58 µM
[11]
  selectivity ratio: 6.3
Plasmodium knowlesi [22]
  IC50: 740 nM
[13]
  selectivity ratio: 1.6
Pseudomonas aeruginosa [14]
  MIC: 9.3 µM
Plasmodium falciparum [23]
  IC50: 40 nM
[16]
  selectivity ratio: 0.78
Acinetobacter baumannii [17]
  MIC: 2.3 µM
Enterococcus faecium
  MIC: 4.7 µM
[18]
  selectivity ratio: 0.78
Staphylococcus aureus [19]
  MIC: 19 µM
Pseudomonas aeruginosa [20]
  MIC: 2.3 µM
Plasmodium falciparum [21]
  IC50: 130 nM

## Cc1ccc2c(c1)[I+]c1ccccc1-2.O=S(=O)([O-])C(F)(F)F
[2]
  selectivity ratio: 0.81
[4]
  selectivity ratio: 0.81
[5]
  selectivity ratio: 0.81
Klebsiella pneumoniae
  MIC: 72 µM
[6]
  selectivity ratio: 0.05
Escherichia coli
  MIC: 72 µM
[7]
  selectivity ratio: 0.81
Staphylococcus aureus [8]
  MIC: 4.5 µM
Acinetobacter baumannii [9]
  MIC: 9.1 µM
Acinetobacter baumannii [10]
  MIC: 1.1 µM
[11]
  selectivity ratio: 0.81
[13]
  selectivity ratio: 0.21
Pseudomonas aeruginosa [14]
  MIC: 36 µM
[24]
  Stability: Stable
[16]
  selectivity ratio: 0.11
Acinetobacter baumannii [17]
  MIC: 4.5 µM
Enterococcus faecium
  MIC: 4.5 µM
[18]
  selectivity ratio: 0.05
Staphylococcus aureus [19]
  MIC: 9.1 µM
Pseudomonas aeruginosa [20]
  MIC: 4.5 µM
Plasmodium falciparum [21]
  IC50: 230 nM

## Fc1cccc2c1-c1ccccc1[I+]2
[1]
  selectivity ratio: 59
[2]
  selectivity ratio: 1
Plasmodium falciparum [3]
  IC50: 80 nM
[4]
  selectivity ratio: < 16
[5]
  selectivity ratio: 8.2
Klebsiella pneumoniae
  MIC: 4.5 µM
[6]
  selectivity ratio: 2.1
Escherichia coli
  MIC: 1.1 µM
[7]
  selectivity ratio: 8.2
Staphylococcus aureus [8]
  MIC: 2.2 µM
Acinetobacter baumannii [9]
  MIC: 0.56 µM
Acinetobacter baumannii [10]
  MIC: < 0.28 µM
[11]
  selectivity ratio: 2.1
Plasmodium knowlesi [12]
  IC50: 80 nM
[13]
  selectivity ratio: 4.1
Pseudomonas aeruginosa [14]
  MIC: 1.1 µM
[15]
  selectivity ratio: 61
[16]
  selectivity ratio: 0.51
Acinetobacter baumannii [17]
  MIC: 0.56 µM
Enterococcus faecium
  MIC: 0.56 µM
[18]
  selectivity ratio: 4.2
Staphylococcus aureus [19]
  MIC: 2.2 µM
Pseudomonas aeruginosa [20]
  MIC: < 0.28 µM
Plasmodium falciparum [21]
  IC50: 50 nM
